Laboratory results from PMC11187553 (RSC Medicinal Chemistry, 2024).
Entries after “also recorded” stand apart in the source; their conditions may differ.

Legend:
SH-SY5Y cells [1] = test: Cytotoxic effects in SH-SY5Y cells; assay type: cell-based, human; details: for cytotoxicity (in words): 0.1-100 μM, 24, 48 or 72 h
SH-SY5Y cells [2] = test: Analysis of cell cycle in SH-SY5Y cells; assay type: cell-based, human; details: 72 h
Outline: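 SH-SY5Y cells were grown in DMEM with 10% FBS and antibiotics at 37 °C in 5% CO2. After 72 h with test compound, cells were collected, fixed in 70% ice-cold ethanol and stained with a propidium iodide cell-cycle reagent for 30 min in the dark at room temperature. Cell-cycle distribution was read by flow cytometry.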

[3] = test system: reactive oxygen species (ROS) in SH-SY5Y cells; test: ROS determination with DCFDA probe in SH-SY5Y cells; assay type: cell-based, human; details: for protective effect against TBH-induced oxidative stress: 2 μM 24 h pre-treatment, 100 μM tert-butyl hydroperoxide 30 min; for effect on endogenous ROS (oxidative stress) vs control: 2 μM, 24 h, DCFDA
Outline: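 SH-SY5Y cells (1 × 10^4/well) were left 24 h to adhere, then given vehicle or 2 μM test compound for 24 h. After washing, cells were loaded with 10 μM DCFDA in DMEM for 30 min. Oxidative stress was then induced with 100 μM tert-butyl hydroperoxide in PBS for 30 min. Fluorescence (485/535 nm) was normalised to Lowry protein; experiments were done in triplicate.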

SH-SY5Y cells [4] = test: SH-SY5Y viability after sulforaphane; assay type: cell-based, human; details: data not shown
[5] = test system: histones H2/H3 lysine acetylation; test: Western blot of lysine acetylation of histones H2/H3 in SH-SY5Y cells; assay type: cell-based, human; details: 5 μM, 6 h
Outline: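 SH-SY5Y cells were seeded at 20 × 10^4 cells/cm2 and grown 48 h, then given 5 μM test compound or vehicle for 6 h. Cells were washed in 10 mM sodium butyrate/PBS, nuclei isolated, and histones acid-extracted (0.4 N H2SO4, 4 °C, 1 h) and precipitated in acetone. Samples ran on 15% gels and were blotted to nitrocellulose with anti-acetyl-lysine antibody. Densitometry was normalised to H1.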

SH-SY5Y cells [6] = test: SH-SY5Y viability after NAC pre-treatment and compound 6; assay type: cell-based, human; details: NAC 2 mM 1 h, then compound 10 μM 24 h
SH-SY5Y cells [7] = test: Protection of SH-SY5Y cells from H2O2 cytotoxicity; assay type: cell-based, human; details: pre-treatment at all concentrations (1-50 μM), 24 h
HDAC6 = target: T1, HDAC6 (Homo sapiens, UniProt Q9UBN7); test: HDAC inhibition in vitro assay; assay type: biochemical; details: from IC50 values of Table 2
T1 sequence (Q9UBN7 1-1215): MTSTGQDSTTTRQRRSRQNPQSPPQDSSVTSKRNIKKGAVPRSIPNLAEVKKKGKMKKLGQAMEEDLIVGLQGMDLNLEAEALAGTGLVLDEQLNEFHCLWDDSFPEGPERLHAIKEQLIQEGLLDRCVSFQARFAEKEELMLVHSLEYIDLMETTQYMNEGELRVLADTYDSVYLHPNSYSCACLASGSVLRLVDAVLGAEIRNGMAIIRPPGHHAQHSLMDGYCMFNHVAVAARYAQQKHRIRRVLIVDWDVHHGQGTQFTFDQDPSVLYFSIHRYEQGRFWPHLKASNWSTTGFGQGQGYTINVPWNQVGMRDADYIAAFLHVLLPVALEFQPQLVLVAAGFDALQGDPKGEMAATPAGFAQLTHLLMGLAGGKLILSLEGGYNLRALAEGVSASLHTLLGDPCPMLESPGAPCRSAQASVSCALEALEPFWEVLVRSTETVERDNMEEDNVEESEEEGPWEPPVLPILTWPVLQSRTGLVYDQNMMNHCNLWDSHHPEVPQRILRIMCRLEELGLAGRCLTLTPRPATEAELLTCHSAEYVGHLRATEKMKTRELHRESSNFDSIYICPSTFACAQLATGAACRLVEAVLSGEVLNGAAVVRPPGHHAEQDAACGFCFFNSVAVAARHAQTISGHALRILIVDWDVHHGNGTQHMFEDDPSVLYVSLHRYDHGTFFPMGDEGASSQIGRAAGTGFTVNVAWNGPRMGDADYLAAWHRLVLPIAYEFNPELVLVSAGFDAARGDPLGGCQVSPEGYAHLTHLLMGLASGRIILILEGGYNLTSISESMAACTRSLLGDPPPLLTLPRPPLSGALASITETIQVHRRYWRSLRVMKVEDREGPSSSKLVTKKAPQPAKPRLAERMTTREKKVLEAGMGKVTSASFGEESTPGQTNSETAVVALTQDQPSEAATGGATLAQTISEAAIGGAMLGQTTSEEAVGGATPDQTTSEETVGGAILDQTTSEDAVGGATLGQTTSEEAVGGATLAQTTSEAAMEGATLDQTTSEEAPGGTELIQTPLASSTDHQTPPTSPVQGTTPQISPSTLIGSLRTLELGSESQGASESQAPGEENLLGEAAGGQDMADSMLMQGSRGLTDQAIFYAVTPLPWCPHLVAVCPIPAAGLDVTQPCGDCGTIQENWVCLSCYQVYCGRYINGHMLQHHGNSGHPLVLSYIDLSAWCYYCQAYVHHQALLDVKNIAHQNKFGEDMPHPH

HepG2 cells = test: Cytotoxicity in human hepatoma cell line HepG2; assay type: cell-based; details: 24 h incubation at 1-100 μM, MTT
Outline: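 HepG2 cells were grown in MEM with 10% FBS, penicillin and streptomycin, then seeded at 1.5 × 10^4 cells/well. After 24 h they received test compound ([…]) in complete medium or vehicle for 24 h. MTT (0.2 mg mL−1 in PBS) was added for 2 h at 37 °C, formazan was dissolved in DMSO, and A570 was read. Results are % live cells versus vehicle, mean ± SD, n = 4.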

[8] = test system: neural progenitor cells (neurospheres); test: Neurospheres proliferation; assay type: cell-based, Mus musculus; details: 7 DIV
Outline: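 NPCs from the subventricular zone of 8-month-old male C57BL/6N mice were Accutase-dissociated and plated as single cells (5 × 10^3/well) in suspension. Medium was DMEM-F12 with glutamine, insulin, 20 ng ml−1 EGF, 20 ng ml−1 FGF2, N2 and B27. Test compound (2.5–50 μM) or DMSO was present for 7 DIV. Brightfield live-cell images were taken daily; only aggregates over 400 μm2 were analysed.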

[9] = test system: neural progenitor cells (neurospheres); test: Neurospheres differentiation analysis; assay type: cell-based, Mus musculus; details: 2.5 and 5 μM, 7 DIV
Outline: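 Neurospheres came from subventricular-zone NPCs of 8-month-old male C57BL/6N mice. Thirty spheres were plated on Matrigel-coated coverslips in complete DMEM F-12 with test compound or DMSO for 7 DIV. Cells were fixed in 4% PFA, permeabilised with Triton, blocked in goat serum, and stained overnight at 4 °C for DCX, GFAP, Olig2 and Nestin. Confocal z-stacks gave marker intensity/DAPI intensity; mean ± SD of 3 fields per condition.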

CC1=C(NCCCCCC(=O)NO)C(=O)c2ccccc2C1=O [Compound 2, N-Hydroxy-6-((3-methyl-1,4-dioxo-1,4-dihydronaphthalen-2-yl)amino)hexanamide]
IC50 (SH-SY5Y cells [1]; Homo sapiens, 24 h, read-out: IC50 (μM) ± SEM 24 h): > 100 µM

Nc1ccccc1NC(=O)c1ccc(CNC2=CC(=O)c3ccccc3C2=O)cc1 [Compound 5, N-(2-Aminophenyl)-4-(((1,4-dioxo-1,4-dihydronaphthalen-2-yl)amino)methyl)benzamide]
cytotoxicity (in words) (SH-SY5Y cells [1]): comparable to that of vorinostat

CC1=C(NCc2ccc(C(=O)Nc3ccccc3N)cc2)C(=O)c2ccccc2C1=O [Compound 6, N-(2-Aminophenyl)-4-(((3-methyl-1,4-dioxo-1,4-dihydronaphthalen-2-yl)amino)methyl)benzamide]
cell-cycle block in G0/G1, S or G2/M (cytostatic effect) (SH-SY5Y cells [2]): no cell-cycle block | protective effect against TBH-induced oxidative stress [3]: did not show any protective effect | effect on endogenous ROS (oxidative stress) vs control [3]: significant induction of oxidative stress | change of toxic activity in cells pretreated with sulforaphane (SH-SY5Y cells [4]; SFN pre-treatment): did not observe any change in the toxic activity | acetylation of histone H2/H3 lysines [5]: massive hyperacetylation | mitigation of cytotoxic effect by NAC pre-treatment (SH-SY5Y cells [6]): not mitigated

O=C(CS)NCCCCNC1=CC(=O)c2ccccc2C1=O [Compound 7, N-(4-((1,4-Dioxo-1,4-dihydronaphthalen-2-yl)amino)butyl)-2-mercaptoacetamide]
cytotoxicity (in words) (SH-SY5Y cells [1]): lowest cytotoxicity

CC1=C(NCCCCNC(=O)CS)C(=O)c2ccccc2C1=O [Compound 8, 2-Mercapto-N-(4-((3-methyl-1,4-dioxo-1,4-dihydronaphthalen-2-yl)amino)butyl)acetamide]
rescue of SH-SY5Y cell viability from H2O2 (SH-SY5Y cells [7]): did not rescue | protective effect against TBH-induced oxidative stress [3]: did not show any protective effect | effect on endogenous ROS (oxidative stress) vs control [3]: only a tendency to increase ROS production | protective activity in H2O2-stressed cells after sulforaphane treatment (SH-SY5Y cells [4]; SFN (NQO1 inducer)): no increase in the protective activity | selectivity between HDAC2 and HDAC6 isoforms (HDAC6): no selectivity | toxicity in HepG2 cells (in words) (HepG2 cells): no significant toxicity up to 10 μM | neurospheres number per well vs DMSO control ([8]; 2.5 and 5 μM): significantly increased | neurospheres size vs DMSO control ([8]; 2.5 and 5 μM): without affecting | toxicity to neurospheres ([8]; higher concentrations 25, 50 μM): toxic | cytotoxicity (in words) (SH-SY5Y cells [1]): nontoxic up to the concentration of 100 μM; also recorded: lowest cytotoxicity | DCX+ cells (immature neurons marker) vs DMSO control [9]: significantly increased | GFAP expression (astrocytes marker) vs DMSO control [9]: without affecting | Nestin+ cells (NPCs marker) vs DMSO control [9]: decreased | Olig2 expression (OPCs marker) vs DMSO control [9]: without affecting
